Activity calls are given as the source filed them. No cut-off for these calls is given here.

T1 sequence (O00206 whole entry): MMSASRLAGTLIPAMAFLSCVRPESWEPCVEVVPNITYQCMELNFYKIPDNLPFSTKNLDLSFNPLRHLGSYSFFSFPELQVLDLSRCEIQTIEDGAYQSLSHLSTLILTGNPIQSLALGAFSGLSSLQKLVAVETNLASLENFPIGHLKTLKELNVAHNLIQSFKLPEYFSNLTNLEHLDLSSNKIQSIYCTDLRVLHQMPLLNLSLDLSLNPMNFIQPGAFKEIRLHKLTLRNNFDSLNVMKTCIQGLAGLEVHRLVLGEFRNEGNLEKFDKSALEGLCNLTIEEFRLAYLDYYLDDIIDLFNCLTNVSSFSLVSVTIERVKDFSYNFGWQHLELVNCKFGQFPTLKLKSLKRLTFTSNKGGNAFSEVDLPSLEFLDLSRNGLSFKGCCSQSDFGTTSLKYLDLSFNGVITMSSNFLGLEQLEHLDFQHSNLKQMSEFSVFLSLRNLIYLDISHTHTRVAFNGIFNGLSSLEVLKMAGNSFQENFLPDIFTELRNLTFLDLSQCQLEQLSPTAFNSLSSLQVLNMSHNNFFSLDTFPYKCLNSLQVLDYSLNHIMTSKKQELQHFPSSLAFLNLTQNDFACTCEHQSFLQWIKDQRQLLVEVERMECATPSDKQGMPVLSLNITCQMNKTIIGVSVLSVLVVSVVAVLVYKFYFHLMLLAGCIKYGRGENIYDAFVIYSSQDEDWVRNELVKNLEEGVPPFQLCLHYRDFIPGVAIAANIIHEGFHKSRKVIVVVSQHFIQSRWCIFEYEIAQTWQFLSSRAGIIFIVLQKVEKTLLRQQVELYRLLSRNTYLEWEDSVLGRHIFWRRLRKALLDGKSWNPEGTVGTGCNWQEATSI

One data set concerns the target T1, Toll-like receptor 4 (Homo sapiens, UniProt O00206). Put plainly: Binding affinity to human recombinant TLR4 at >320 uM by SPR method.
Conditions: not given
A digest of the protocol:
(§1)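 Recombinant human TLR4 was amine-coupled to a CM5 chip at about 8000 RU. Titration was run at 25 °C in PBS pH 7.4 with 2% DMSO, at 0, 5, 10, 20, 40, 80 (repeated at the end), 160 and 320 µM. Each injection lasted 1 min and dissociation was followed for 30 s. The response at the end of association was plotted against concentration.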
With `COc1ccc(O)c(C(=O)c2cnc(/N=C(\N)Nc3ccc(F)cc3)nc2)c1`, the result was inactive.

The target in a further data set is T1, Toll-like receptor 4. Put plainly: Binding affinity to human recombinant TLR4 up to 320 uM by SPR method.
Conditions: not given
In short, it runs like this: as §1
Take `COc1ccc(O)c(C(=O)c2cnc(/N=C(\N)Nc3ccc(F)cc3)nc2)c1`: the outcome was Active.

The next data set deals with T1, Toll-like receptor 4. Put plainly: Binding affinity to human recombinant TLR4 at 20 uM by SPR method.
Conditions: not given
In short, it runs like this: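 Recombinant human TLR4 was amine-coupled to a CM5 chip at about 8000 RU, with a reference flow cell. Runs were at 25 °C in PBS pH 7.4 plus 2% DMSO running buffer. Compounds were injected at 20 and 200 µM for 1 min, and dissociation was monitored for 30 s. Responses were compared against buffer injection, with no regeneration.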
On to `COc1ccc(O)c(C(=O)c2cnc(/N=C(\N)Nc3ccc(F)cc3)nc2)c1`, for which the result was Active.

Another data set relates to PBMC. As to the kind of experiment: Inhibition of TNFalpha secretion in human PBMC preincubated at 100 uM for 2 hrs before LPS challenge measured after 48 hrs by ELISA. In kind it is functional.
Conditions: not given
A digest of the protocol:
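PBMCs were isolated from healthy volunteer blood and pre-incubated with compound for 2 h. They were then challenged with LPS for 48 h, with TAK-242 as positive control. Supernatant TNF-α was measured by ELISA, and significance was tested by unpaired t tests.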
Regarding `COc1ccc(O)c(C(=O)c2cnc(/N=C(\N)Nc3ccc(F)cc3)nc2)c1`, testing at 100 µM gave an inhibition of 87.4%.
`CN(CC(=O)Nc1ccc(N2CCOCC2)cc1)Cc1nc2scc(-c3ccccc3)c2c(=O)[nH]1` gave an inhibition at 100 µM of 93.3%.
The compound `Cc1ccccc1Nc1nc(N)nc(CN2CCC[C@@H]2c2nc3ccccc3s2)n1` displayed an inhibition at 100 µM of 80.8%.

Another data set concerns HEK293. As to the kind of experiment: Cytotoxicity against HEK293 cells after 24 hrs by flow cytometry. Conditions: human, hek293, 24 h. In kind it is cell-based. A digest of the protocol:
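HEK293 cells were cultured for 24 h with compound at 100 or 200 µM, with DMSO as control. Cells were then harvested and stained with propidium iodide to count dead cells. Solubility in RPMI 1640 was first checked by light microscopy for precipitation.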
On to `O=C(CN1CCC[C@H]1c1nc2ccccc2s1)c1c[nH]c(C(=O)N2CCCC2)c1`, for which the Activity entry is on record as “Toxic”.
Still for that read-out and setting: under `Cc1ccccc1NC(=O)NCCNc1ccc(Nc2ccccn2)nn1` stands “Toxic”; under `COc1ccc(OC[C@H](O)CN(C)C(=O)c2ccc(Cl)cc2)cc1`, “Toxic”.
Regarding `Cc1cc([C@@H]2CCCN2C[C@H](O)COc2ccc(Cl)cc2)on1`, the Activity entry was “Toxic”.

The target of a further data set is T1, Toll-like receptor 4. As to the kind of experiment: Antagonist activity at human TLR4 expressed in LPS-stimulated HEK293 cells co-expressing MDM2 and CD14 after 2 hrs by SEAP assay. In kind it is cell-based. The settings on record: in the assay text read “MD-2” for “MDM2”. A digest of the protocol:
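HEK-Blue hTLR4 cells (HEK293 co-transfected with human TLR4, MD-2, CD14 and an inducible SEAP reporter) were cultured per provider instructions. They were pre-incubated with compound at various concentrations for 2 h at 37 C, then challenged with LPS for 20 h. Supernatant SEAP was read colorimetrically, and IC50 was calculated from the decrease in absorbance.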
As to `COc1ccc(O)c(C(=O)c2cnc(/N=C(\N)Nc3ccc(F)cc3)nc2)c1`, the midpoint of inhibition, the IC50, lay at 16.6 µM.
Compound `CN(CC(=O)Nc1ccc(N2CCOCC2)cc1)Cc1nc2scc(-c3ccccc3)c2c(=O)[nH]1` had an IC50 of 168 µM.
Same read-out and setting: under `Cc1ccccc1Nc1nc(N)nc(CN2CCC[C@@H]2c2nc3ccccc3s2)n1` stands 64.1 µM.

For a further data set, the target named is T1, Toll-like receptor 4. Put plainly: Antagonist activity at human TLR4 expressed in LPS-stimulated HEK293 cells co-expressing MD-2 and CD14 after 2 hrs by SEAP assay.
Conditions: not given
`O=C(CCc1nc(O)c2c3c(sc2n1)CCCC3)NCC(=O)Nc1ccccc1Br`: the IC50 entry is reported as “ND(Insoluble)”.
Turning to `O=C(NCCNc1ccc(Nc2ccccn2)nn1)Nc1ccccc1F`, the IC50 entry is reported as “Not Active”.
The same measure, in the same setting: under `CC(C)(C)[C@H]1CCc2c(sc3nc(CCC(=O)NCc4ccc5c(c4)OCO5)[nH]c(=O)c23)C1` stands “ND(Insoluble)”.
For `CN(CC(=O)Nc1cccc(F)c1)Cc1nc2scc(-c3ccc(F)cc3)c2c(=O)[nH]1`, the IC50 entry is “ND(Insoluble)”.
For the compound `CN(CC(=O)Nc1ccc(Cl)c(Cl)c1)Cc1nc2scc(-c3ccc(F)cc3)c2c(=O)[nH]1`, the IC50 result is given as “ND(Insoluble)”.
As to `C[C@H](Sc1nc2scc(-c3cccs3)c2c(=O)[nH]1)C(=O)NC(=O)NC1CCCCC1`, the IC50 result is recorded as “ND(Insoluble)”.
In the case of `COc1ccc(NC(=N)Nc2nc(C)c(Cc3ccccc3)c(O)n2)cc1`, the IC50 result is “ND(Insoluble)”.
`N#Cc1ccc(OC[C@H](O)CNCc2nc3ccccc3s2)cc1`: the IC50 entry is “Not Active”.
Take `O=C(CSCC(=O)Nc1ccccc1)NNC(=O)Nc1ccccc1`: the IC50 entry is given as “ND(Insoluble)”.
For the compound `COc1ccc(OC[C@H](O)CN2CCc3ccccc3C2)cc1`, the IC50 result is given as “ND(Insoluble)”.
Consider `COc1ccccc1CNC(=O)c1ccccc1NS(=O)(=O)c1ccc2[nH]c(=O)[nH]c2c1`, for which the IC50 entry is listed as “ND(Insoluble)”.
For `CC(C)c1ccc(NC(=O)CCc2csc(NC(=O)c3ccc[nH]c3=O)n2)cc1`, the IC50 entry is given as “ND(Insoluble)”.
In the case of `Cc1nn(Cc2ccccc2Cl)c(C)c1CN(C)CCn1nc2ccccn2c1=O`, the IC50 result is on record as “Not Active”.
On to `O=C(CSc1nnc(-c2ccc3c(c2)OCCO3)c(O)n1)Nc1ccc(F)cc1`, for which the half-maximal inhibitory concentration (IC50) result was “ND(Insoluble)”.
For `Cc1ccc(Cn2cc(C(=O)NNC(=O)Nc3ccc4c(c3)OCO4)ccc2=O)cc1`, the IC50 entry is recorded as “ND(Insoluble)”.
In the case of `CCN1CCN(CCNC(=O)[C@H](C)C2CCN(C(=O)c3cc4cc(Cl)ccc4[nH]3)CC2)CC1`, the IC50 result was “ND(Insoluble)”.
Consider `Nc1nc(CSc2nnc(Cc3ccccc3F)n2N)nc(Nc2ccc(Cl)cc2)n1`, for which the IC50 result is “Not Active”.
Consider `C[C@H](SCc1nc2scc(-c3ccccc3)c2c(=O)[nH]1)C(=O)NCc1nc2ccccc2[nH]1`, for which the IC50 result was “ND(Insoluble)”.
As for `Cc1ccc(C(=O)Nc2c(N)nc(SCC(=O)NCc3ccc4c(c3)OCO4)[nH]c2=O)cc1`, the IC50 result is “ND(Insoluble)”.
On to `CN(Cc1nc2ccccc2s1)C[C@@H](O)COc1ccc(F)cc1`, for which the concentration for half-maximal inhibition (IC50) result was “Not Active”.
As to `N/C(=N\C(=O)c1ccc(-c2ccccc2)cc1)Nc1nc2ccccc2o1`, the IC50 entry was “ND(Insoluble)”.
Consider `Cc1ncc(CN(C)C[C@@H](O)COc2ccc(F)cc2)s1`, for which the IC50 entry is “ND(Insoluble)”.
For the compound `C[C@@H](SCc1nc2scc(-c3ccccc3)c2c(=O)[nH]1)C(=O)Nc1ccc2c(c1)OCO2`, the IC50 entry is on record as “Not Active”.
For the compound `CC(C)(C)[C@@H]1CCc2c(sc3nc(CCC(=O)N4CCN(c5ccccn5)CC4)[nH]c(=O)c23)C1`, the IC50 result is reported as “ND(Insoluble)”.
As for `N=C(NC1=N[C@@H](CC(=O)Nc2ccc(Cl)cc2)C(O)=N1)Nc1ccccc1`, the IC50 result is recorded as “Not Active”.
As for `Cc1nn(Cc2ccccc2Cl)c(C)c1CN(C)C(=O)/C=C/c1cccs1`, the IC50 result is listed as “Not Active”.
For the compound `Cc1nn(-c2ccccc2)c(C)c1CN(C)C[C@@H](O)Cn1cccn1`, the IC50 entry was “Not Active”.
As to `O=c1[nH]c(CN2CCC[C@@H]2c2ccc3c(c2)OCCCO3)nc2scc(-c3ccccc3)c12`, the IC50 entry is reported as “ND(Insoluble)”.
For `O=C(NCCNC(=O)c1cc2ccccc2[nH]1)C(=O)NCc1ccc2c(c1)OCO2`, the IC50 result is reported as “Not Active”.
Same read-out and setting: next, `O=C(CCc1nc2sc3c(c2c(=O)[nH]1)CCCC3)NCc1nc2ccccc2[nH]1`: “ND(Insoluble)”; `CCN(CC(=O)Nc1ccc2c(c1)OCCO2)Cc1nc2scc(-c3ccc(C)s3)c2c(=O)[nH]1`: “ND(Insoluble)”; `Cc1nn(Cc2ccccc2Cl)c(C)c1CN(C)C(=O)/C=C/c1ccc2c(c1)OCO2`: “Not Active”.
Same read-out and setting: under `COC(=O)c1ccc(/C=N/NC(=O)c2cc(-c3cccc([N+](=O)[O-])c3)[nH]n2)cc1` stands “ND(Insoluble)”; under `O=C(CSc1nnc(-c2ccc3c(c2)OCCO3)c(O)n1)Nc1ccc(F)c(F)c1`, “ND(Insoluble)”; under `O=C(CSCC(=O)Nc1ccccc1)NNC(=O)Nc1ccc(Cl)cc1`, “ND(Insoluble)”.
For `Cc1cccc(NC(=O)CNC(=O)CCc2nc(O)c3c4c(sc3n2)CCCC4)c1C`, the IC50 result is recorded as “ND(Insoluble)”.
Consider `COc1ccc(NC(=O)CN(C)C(=O)c2cc(-c3ccc(C)s3)[nH]n2)cc1`, for which the IC50 result was “ND(Insoluble)”.
Same read-out and setting: under `COc1cccc(NC(=O)/C=C(\C)NNC(=O)c2ccc(-c3ccccc3)cc2)c1` stands “ND(Insoluble)”.

The record behind these values is ChEMBL document CHEMBL3085658, “Novel toll-like receptor 4 (TLR4) antagonists identified by structure- and ligand-based virtual screening” (Eur J Med Chem, 2013).
